Results published in ChEMBL document CHEMBL5376024, “Small molecule WDR5 inhibitors down-regulate lncRNA expression” (RSC Med Chem, 2024).
Activity calls are given as the source filed them. The rule behind the calls is not given here.

How the values were obtained:
Format in all cases: cell-based
[1] = tested on: U2OS; test: Inhibition of HOTTIP-WDR5 complex formation in human U2OS cells at 10 uM by in vitro RNA immunoprecipitation assay
Summary of the method: (§1)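 RIP assay on purified FLAG-WDR5 loaded at 0.2 mg/mL onto anti-FLAG magnetic beads (Buffer C with 0.1% IGEPAL, 0.1% BSA, 10 µg/mL yeast tRNA; 4 °C, 3 h). The beads were then given 1 µg of U-2 OS total RNA (TRIzol) with or without inhibitor, in 0.1% DMSO in RIP buffer (Tris pH 7.5, KCl, EDTA, RNasin), for 1 h at rt. RNA was read by RT-qPCR as percentage enrichment against a 50% input.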

[2] = tested on: U2OS; test: Inhibition of HOXC13-AS-WDR5 complex formation in human U2OS cells at 10 uM by in vitro RNA immunoprecipitation assay; summary of the method: as §1
[3] = tested on: MDA-MB-231; test: Inhibition of IncRNA-WDR5 complex in human MDA-MB-231 cells assessed as downregulation of HOTTIP expression measured at 10 uM after 1 day by RT-qPCR analysis
Summary of the method: (§2)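 MDA-MB-231 cells (DMEM, 10% FBS, 37 °C, 5% CO2) were seeded in 12-well plates at 1×10^5 cells/well for 1-day runs or 5×10^4 cells/well for 3-day runs. After one day the medium was replaced with medium holding compound (1, 5 or 10 µM) or 0.1% DMSO blank. Total RNA was extracted with TRIzol and analysed by RT-qPCR. Fold change was calculated by 2^-ΔΔCt against GAPDH and the blank. Values are means of individual bioreplicates ± SD.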

[4] = tested on: MDA-MB-231; test: Inhibition of IncRNA-WDR5 complex in human MDA-MB-231 cells assessed as downregulation of HOTTIP expression measured at 10 uM after 3 days by RT-qPCR analysis; conditions: time 3.0 day; summary of the method: as §2
[5] = tested on: MDA-MB-231; test: Inhibition of IncRNA-WDR5 complex in human MDA-MB-231 cells assessed as downregulation of FOXD3-AS1 expression measured at 10 uM after 1 to 3 days by RT-qPCR analysis; conditions: time 1-3 day; summary of the method: as §2

Row | SMILES | inhibition [1] | inhibition [2] | inhibition [3] | inhibition [4] | inhibition [5]
1 | CN1CCN(c2ccc(-c3cccc(CN4CCOCC4)c3)cc2NC(=O)c2c[nH]c(=O)cc2C(F)(F)F)CC1 | inactive | inactive | Active |  | 
2 | CNC(=O)c1cc(C2(C#N)CCC2)cc(NS(=O)(=O)c2cc(Br)cc(Cl)c2O)c1O | Active | Active | inactive | Active | inactive
